Assays:
[1] = system: Rattus norvegicus; experiment: Decrease in lipase level in rat liver at 10 mg/kg/day administered for 16 days (reference value: 100 +/- 39%); assay type: functional; design: scale not given: the % may be the effect or the level left
[2] = system: Rattus norvegicus; experiment: Effect on food intake in rat at 5 mg/kg/day measured during first week (reference value: 19.1 +/- 1.7 gms); assay type: ADME, organism-based; settings: in vivo
In short: (§1)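 Male rats dosed orally at 1, 5, 10 or 50 mg/kg/day in 1% CMC. Average food intake in grams per rat per week measured over a 2-week period, first and second weeks reported separately. N = 8, Student's t test against the 1% CMC control.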

[3] = system: Rattus norvegicus; experiment: Effect on food intake in rat at 1 mg/kg/day measured during second week (reference value: 23.4 +/- 1.8 gms); assay type: ADME, organism-based; settings: in vivo; in short: as §1
[4] = system: Rattus norvegicus; experiment: Effect on food intake in rat at 50 mg/kg/day measured during second week (reference value: 23.4 +/- 1.8 gms); assay type: ADME, organism-based; settings: in vivo; in short: as §1
[5] = system: Rattus norvegicus; experiment: Effect on kidney weight in rat at 10 mg/kg/day administered for 16 days measured 24 hrs after last drug dosage relative to total body weight (reference value: 0.92 to 0.96%); assay type: ADME, organism-based; settings: in vivo
[6] = system: Rattus norvegicus; experiment: Effect on spleen weight in rat at 50 mg/kg/day administered for 16 days measured 24 hrs after last drug dosage relative to total body weight (reference value: 0.55 +/- 0.12%); assay type: ADME, organism-based; settings: in vivo
[7] = system: Rattus norvegicus; experiment: Effect on brain weight in rat at 1 mg/kg/day administered for 16 days measured 24 hrs after last drug dosage relative to total body weight (reference value: 0.67 +/- 0.05%); assay type: ADME, organism-based; settings: in vivo
[8] = system: Rattus norvegicus; experiment: Effect on testes weight in rat at 5 mg/kg/day administered for 16 days measured 24 hrs after last drug dosage relative to total body weight (reference value: 1.08 +/- 0.08%); assay type: ADME, organism-based, Testis; settings: in vivo
[9] = system: Rattus norvegicus; experiment: Effect on testes weight in rat at 50 mg/kg/day administered for 16 days measured 24 hrs after last drug dosage relative to total body weight (reference value: 1.08 +/- 0.08%); assay type: ADME, organism-based, Testis; settings: in vivo
[10] = system: Rattus norvegicus; experiment: Effect on vesicular gland weight in rat at 5 mg/kg/day administered for 16 days measured 24 hrs after last drug dosage relative to total body weight (reference value: 0.10 +/- 0.04%); assay type: ADME, organism-based; settings: in vivo
[11] = system: Rattus norvegicus; experiment: Effect on vesicular gland weight in rat at 50 mg/kg/day administered for 16 days measured 24 hrs after last drug dosage relative to total body weight (reference value: 0.10 +/- 0.04%); assay type: ADME, organism-based; settings: in vivo
[12] = system: Rattus norvegicus; experiment: Hypocholesterolemic activity in rat assessed as [14C]palmitic acid level in kidney at 10 mg/kg/day administered for 1 week measured after 22 hrs on day 7 by scintillation counting analysis (reference value: 0.68 +/- 0.16%); assay type: functional
In short: (§2)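 Male Sprague-Dawley rats on lab chow dosed orally once daily for 1 week at 10 mg/kg/day, suspended in 1% CMC, or given vehicle alone. On day 7, 5 μCi [1-14C]palmitic acid given orally. Killed after 22 hr; organs made into 10% water homogenates. Aliquots of 0.1 cc of homogenate, urine, blood or feces were digested and scintillation counted. Output is % of dose per tissue, N = 6.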

[13] = system: Rattus norvegicus; experiment: Hypocholesterolemic activity in rat assessed as [14C]cholesterol level in stomach at 10 mg/kg/day administered for 1 week measured after 22 hrs on day 7 by scintillation counting analysis (reference value: 8.87 +/- 4.00%); assay type: functional
In short: (§3)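 Male rats were dosed orally for 1 week (10 mg/kg/day) or with 1% CMC. On day 7 they received 5 μCi [4-14C]cholesterol orally and were killed after 22 hr. Organs were homogenized (10% in water); 0.1-cc aliquots of homogenate, urine, blood or feces were digested with Protosol. Samples were counted in toluene/Triton X-100 (2:1) scintillant with 0.4% PPO and 0.01% POPOP. Results are % of dose per tissue, N = 6.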

[14] = system: Rattus norvegicus; experiment: Hypocholesterolemic activity in rat assessed as [14C]cholesterol level in chyme at 10 mg/kg/day administered for 1 week measured after 22 hrs on day 7 by scintillation counting analysis (reference value: 8.72 +/- 4.95%); assay type: functional; in short: as §3
[15] = system: Rattus norvegicus; experiment: Hypocholesterolemic activity in rat assessed as [14C]cholesterol level in feces at 10 mg/kg/day administered for 1 week measured after 22 hrs on day 7 by scintillation counting analysis (reference value: 15.50 +/- 5.24%); assay type: functional; in short: as §3
[16] = system: Rattus norvegicus; experiment: Hypocholesterolemic activity in rat assessed as [14C]cholesterol level in urine at 10 mg/kg/day administered for 1 week measured after 22 hrs on day 7 by scintillation counting analysis (reference value: 0.14 +/- 0.06%); assay type: functional; in short: as §3
[17] = system: Rattus norvegicus; experiment: Hypocholesterolemic activity in Sprague-Dawley rat assessed as serum cholesterol level at 10 mg/kg/day, po administered via intubation measured on day 10 by Liebermann-Burchard reaction (reference value: 100%); assay type: functional
[18] = system: Rattus norvegicus; experiment: Uterotrophic activity in ovariectomized Sprague-Dawley rat assessed as uterine weight administered for 3 days (reference value: 100 +/- 27%); assay type: organism-based, Uterus; settings: in vivo, 72 h
[19] = system: Rattus norvegicus; experiment: Effect on body weight in rat at 10 mg/kg/day administered for 16 days measured on day 7 (reference value: 173 +/- 12 gms); assay type: ADME, organism-based; settings: in vivo, 384 h
In short: (§4)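 Male Sprague-Dawley rats with chow and water ad libitum. Compound suspended in 1% CMC-water and given orally by intubation needle at 11:00 a.m., 1, 5, 10 or 50 mg/kg/day, for 16 days. Body weight (g) recorded on days 0, 7 and 16. N = 8.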

[20] = system: Rattus norvegicus; experiment: Effect on body weight in rat at 50 mg/kg/day administered for 16 days measured on day 7 (reference value: 173 +/- 12 gms); assay type: ADME, organism-based; settings: in vivo, 384 h; in short: as §4
[21] = system: Rattus norvegicus; experiment: Effect on body weight in rat at 5 mg/kg/day administered for 16 days measured on day 16 (reference value: 233 +/- 16 gms); assay type: ADME, organism-based; settings: in vivo, 384 h; in short: as §4
[22] = system: Rattus norvegicus; experiment: Hypocholesterolemic activity in Sprague-Dawley rat assessed as serum cholesterol level at 5 mg/kg/day, po administered via intubation measured on day 4 by Liebermann-Burchard reaction (reference value: 100 +/- 7%); assay type: functional
[23] = system: Rattus norvegicus; experiment: Hypocholesterolemic activity in Sprague-Dawley rat assessed as serum cholesterol level at 1 mg/kg/day, po administered via intubation measured on day 10 by Liebermann-Burchard reaction (reference value: 100 +/- 7%); assay type: functional
[24] = system: Rattus norvegicus; experiment: Hypocholesterolemic activity in Sprague-Dawley rat assessed as serum cholesterol level at 5 mg/kg/day, po administered via intubation measured on day 10 by Liebermann-Burchard reaction (reference value: 100 +/- 7%); assay type: functional
[25] = system: Rattus norvegicus; experiment: Hypocholesterolemic activity in Sprague-Dawley rat assessed as serum cholesterol level at 5 mg/kg/day, po administered via intubation measured on day 16 by Liebermann-Burchard reaction (reference value: 100 +/- 8%); assay type: functional
[26] = system: Rattus norvegicus; experiment: Effect on protein content in rat liver at 10 mg/kg/day administered for 16 days (reference value: 100 +/- 6%); assay type: ADME, organism-based; settings: in vivo, 384 h
[27] = system: Rattus norvegicus; experiment: Hypocholesterolemic activity in rat assessed as [14C]palmitic acid recovery at 10 mg/kg/day administered for 1 week measured after 22 hrs on day 7 by scintillation counting analysis (reference value: 98%); assay type: functional; in short: as §2
[28] = system: Rattus norvegicus; experiment: Hypocholesterolemic activity in [14C]palmitic acid-treated rat assessed as decrease in 14C fatty acid incorporation into triglyceride fraction in liver at 10 mg/kg/day administered for 1 week by scintillation counting analysis; assay type: functional; design: scale not given: the % may be the effect or the level left
[29] = system: Rattus norvegicus; experiment: Hypocholesterolemic activity in [14C]palmitic acid-treated rat assessed as decrease in 14C fatty acid incorporation into phospholipid fraction in liver at 10 mg/kg/day administered for 1 week by scintillation counting analysis; assay type: functional; design: scale not given: the % may be the effect or the level left

Cc1ccc(OCC(=O)COc2ccc(C)cc2)cc1
Activity [1]: 68%
Activity [2]: 18.8 g
Activity [3]: 29.2 g
Activity [4]: 28.2 g
Activity [5]: 0.93%
Activity [6]: 0.4%
Activity [7]: 0.74%
Activity [8]: 1.03%
Activity [9]: 1.19%
Activity [10]: 0.13%
Activity [11]: 0.15%
Activity [12]: 0.94%
Activity [13]: 3.36%
Activity [14]: 9.21%
Activity [15]: 22.1%
Activity [16]: 0.94%
Activity [17]: 50%
Activity [18]: 82%
Activity [19]: 164 g
Activity [20]: 171 g
Activity [21]: 241 g
Activity [22]: 74%
Activity [23]: 71%
Activity [24]: 58%
Activity [25]: 56%
Activity [26]: 102%
Activity [27]: 96.75%
Activity [28]: 53%
Activity [29]: 16%

Reference: ChEMBL document CHEMBL3272327, “Hypocholesterolemic activity of 1,3-bis(substituted phenoxy)-2-propanones” (J Med Chem, 1976)
